The list is not random: actives were taken first. Their share in the collection is about 3.2%.
rCAG binder – binds r(CAG) RNA repeats; r(CAG) RNA repeat, TO-PRO-1 dye displacement fluorescence; inhibition, % at 3 µM; 1.3% of 370,000 active; AID 651821;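 active = inhibition above the plate cutoff, the mean of all test compounds on that plate plus 3 SD, cut at about 35% in these data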;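 also: higher means more dye released from RNA so lower well fluorescence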
PRMT1 inh – PRMT1 (human) inhibition, primary screen | recombinant PRMT1, activity-based probe fluorescence polarization | 1.3% of 370,000 active | AID 652257 | inhibition, % at 2.79 µM | Q99873;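 active = inhibition above about 21% made by adding two undisclosed values, limit read from the data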
mABHD4 FP – ABHD4 (mouse) inhibition, primary FP screen; AID 720543; inhibition, % at 8.92 µM; 0.54% of 370,000 active; Q8VD66; purified mABHD4, FP-Rh probe fluorescence polarization;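 active = inhibition exceeding the mean over every tested compound plus 3 SD, cut at about 30% in these data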
Target sequence (Q8VD66 whole entry, looked up): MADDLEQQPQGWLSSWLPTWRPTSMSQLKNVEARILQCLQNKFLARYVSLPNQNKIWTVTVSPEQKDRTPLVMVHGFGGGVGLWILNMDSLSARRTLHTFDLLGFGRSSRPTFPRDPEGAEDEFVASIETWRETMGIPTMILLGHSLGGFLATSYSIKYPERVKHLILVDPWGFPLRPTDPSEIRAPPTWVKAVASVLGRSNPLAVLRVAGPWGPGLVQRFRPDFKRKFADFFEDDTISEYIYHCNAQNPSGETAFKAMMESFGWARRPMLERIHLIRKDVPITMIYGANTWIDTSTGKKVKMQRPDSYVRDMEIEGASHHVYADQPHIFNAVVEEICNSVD
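Test system: mouse ABHD4 enzyme, wild type. Reagent: FP-Rh fluorescent activity-based probe, added after compound pre-incubation. Timing: pre-incubation 45 min, probe exposure 60 min, at 25 °C. Technique: FP readout, ex 525 nm / em 598 nm. Benchmarks: high control S159A mutant with DMSO, low control median of compound wells.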
LEDGF integ inh – blocks HIV-1 LEDGF/p75-dependent DNA integration | TR-FRET IN-LEDGF/p75 DNA integration, Eu/Cy5 | inhibition, % at 3.7 µM | 0.64% of 370,000 active | AID 743269;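 active = inhibition above the screen-wide mean plus 3 SD, cut at about 13% in these data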;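 also: signal is the Cy5 over europium emission ratio at 671 and 618 nm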
DAGLB inh – blocks human DAGLB lipase activity. AID 504411. HEK293T DAGLB membrane lysate, EnzChek fluorogenic substrate. inhibition, % at 5.17 µM. 0.059% of 340,000 active. Q8NCG7; in the data active = inhibition above about 34%
HTRA1 inh – inhibitors of human serine peptidase HTRA1; AID 504803; 0.5% of 340,000 active; inhibition, % at 5.96 µM; recombinant HTRA1, FP-rhodamine activity-based probe, fluorescence polarization; Q92743; in the data active = inhibition above about 36%
Of the large screens only hits and unclear results are named; the others gave an inactive call.

Cc1ccc(Cn2c(=O)c3ccccc3n3c(SCC(=O)N4CCCCC4C)nnc23)cc1 (stereo unspecified)	none
Cc1ccc(NC(=O)COC(=O)/C=C/c2ccco2)cc1S(=O)(=O)N(C)C	PRMT1 inh 21.2
O=[N+]([O-])c1ccccc1S(=O)NCc1c(Cl)cccc1Cl (stereo unspecified)	none (no result: DAGLB inh, HTRA1 inh)
Cc1ccc(C(=O)NCC(=O)O)o1	LEDGF integ inh 52.1
O=C(N/N=C/c1ccc(OC(=O)c2ccccc2Cl)cc1)c1cc(O)cc(O)c1	LEDGF integ inh 17.4
O=[N+]([O-])c1cccc(/C=N/Nc2nc(C(Cl)(Cl)Cl)nc3ccccc23)c1	none
CC(=O)Nc1ccc(-c2ccnc3c2CC(C(=O)Nc2cccc(C(F)(F)F)c2)O3)cc1 (stereo unspecified)	none (no result: DAGLB inh, HTRA1 inh)
CCN(CC)c1ccc(N2C(=O)/C(=C/c3cccs3)SC2=S)cc1	none
O=C(c1cc(F)ccc1F)N(Cc1ccccn1)CC1CCCO1 (stereo unspecified)	none (no result: DAGLB inh, HTRA1 inh)
S=c1[nH]nc(Cc2ccc(Br)cc2)n1/N=C/c1ccc(Cl)cc1	PRMT1 inh 22.1
COc1ccc(C2C(C(=O)Nc3ccccc3)=C(C)N=C3SCC(=O)N32)cc1 (stereo unspecified)	none
CCOc1ccc2c(O)csc2c1	PRMT1 inh 41.1
CC(C)CNC(=O)C1Nc2ccccc2C2C=CCC12 (stereo unspecified)	none
NC(=O)c1c(NC(=O)C2CC=CCC2C(=O)O)sc2c1CCCCC2 (stereo unspecified)	PRMT1 inh 22.6
C=CCSC1=C(C#N)C(c2ccccc2OCC)CC(=O)N1 (stereo unspecified)	PRMT1 inh 21.8
CCNc1ccc(Br)cc(C(=O)/C=C/c2c(Cl)cccc2Cl)c1=O	HTRA1 inh 57.7 (no result: rCAG binder, PRMT1 inh, mABHD4 FP, LEDGF integ inh)
O=C(COc1ccc2c(-c3ccccc3)cc(=O)oc2c1)N[C@H](Cc1c[nH]c2ccccc12)C(=O)O	rCAG binder 40.3
O=C(NC1CCSc2ccccc21)c1cc([N+](=O)[O-])ccc1N1CCOCC1 (stereo unspecified)	LEDGF integ inh 14.1
COC(=O)Nc1cc(C(=O)c2ccc(Cl)cc2Cl)c[nH]1	PRMT1 inh 23.6
O=C(CCCN1C(=O)/C(=C/c2ccccc2Cl)SC1=S)NCCCN1CCOCC1	PRMT1 inh 24.2
COc1ccc(CCNC(=O)c2cccs2)cc1OC	none
Cc1nc(N)sc1-c1csc(Nc2ccccn2)n1	PRMT1 inh 23.2
O=C(CCC(=O)Nc1ccc(Cl)cc1Cl)N/N=C/c1ccc([N+](=O)[O-])o1	PRMT1 inh 23.7 (no result: DAGLB inh, HTRA1 inh)
Cc1ccc(S(=O)(=O)N2[C@@H](c3ccccc3F)C(C(=O)O)=CC[C@H]2c2ccc(Cl)c(Cl)c2)cc1	rCAG binder 74.4
CCOC(=O)[C@@H]1[C@H]2COc3cc(OC)ccc3[C@@H]2N2C(=O)N(c3ccc(C(F)(F)F)cc3)C(=O)[C@]12C	none
CC(NC(=O)CSc1nc2c(c(C(F)(F)F)n1)CCc1ccccc1-2)c1ccccc1 (stereo unspecified)	none
CC[n+]1c(C)sc2cc(OC)ccc21	PRMT1 inh 54.4
Brc1ccc(CSc2ccc3nnc(-c4cccnc4)n3n2)cc1	none
COc1ccccc1Nc1nc(-c2cccs2)cs1	rCAG binder 34.8
C/C(Nc1ccc(Cl)cc1)=C(/C#N)C(N)=O	none
CCN(CC)c1ccc2cc(NC(=O)CCC(=O)O)c(=O)oc2c1	PRMT1 inh 34.0, mABHD4 FP 58.5
COc1ccc(Cn2nnnc2C(C(C)C)N2CCN(c3ccccc3OC)CC2)cc1 (stereo unspecified)	none
Cc1ccccc1N(CC(=O)Nc1ccccc1C(=O)O)S(C)(=O)=O	none
CCOC(=O)c1ccc(NC(=O)CC2S/C(=N/N=C3/NC(=O)CS3)NC2=O)cc1 (stereo unspecified)	none
O=c1[nH]c2cc3c(cc2cc1C(c1nnnn1C1CCCCC1)N1CCSCC1)OCCO3 (stereo unspecified)	PRMT1 inh 22.2
O=C(Cc1ccc(Cl)c(Cl)c1)Nc1ccccc1N1CCOCC1	none
Oc1ccc(N=Nc2ccc3c(c2)OCCO3)c(O)c1	none
O=c1oc2ccc(Cl)cc2nc1/C=C(\O)c1cccs1	mABHD4 FP 32.0
Cc1ccc2[nH]c3c(c2c1)CN(C(=O)CN1CCN(C(=O)c2ccco2)CC1)CC3	PRMT1 inh 21.2 (no result: DAGLB inh, HTRA1 inh)
COC(=O)[C@@]1(Cc2ccc(F)cc2)[C@H]2c3cc(C(=O)N(C)C)n(Cc4ccc(C)o4)c3C[C@H]2CN1C(=O)c1ccccc1	PRMT1 inh 22.0 (no result: DAGLB inh, HTRA1 inh)
O=C(COC(=O)c1ccccc1C(=O)N1CCN(c2ccccc2)CC1)Nc1ccccc1	PRMT1 inh 22.4
O=C(CSc1nc2ccccc2n1CC(=O)N1CCCC1)NCc1ccc2c(c1)OCO2	none
CC1=CC2=NC(=O)/C(=C\c3cc(C)n(-c4ccccc4F)c3C)C(=N)N2O1	none
Cc1cccc(NC(=S)NNC(=O)c2cccc([N+](=O)[O-])c2)c1	none
CC(C)CC1=C/C(=C/c2ccc(-c3ccccc3)o2)C(=O)O1	rCAG binder 43.5
CC[n+]1c(/C=C/C=C/N(C(C)=O)c2ccccc2)sc2ccccc21	PRMT1 inh 35.2, LEDGF integ inh 16.8
CSc1cc(-c2ccco2)oc1C(=O)c1ccco1	PRMT1 inh 24.6
Cc1cccc(C)c1-n1nnnc1C1(Nc2ccccc2)CCCCC1	none
COc1ccc(S(=O)(=O)Nc2ccc(S(=O)(=O)Nc3ccc(F)cc3)cc2)cc1C	rCAG binder 46.8
CCCC(=O)N1CCCC1(C)C(=O)Nc1ccc(-n2cccc2)cc1 (stereo unspecified)	none (no result: DAGLB inh, HTRA1 inh)
Cc1ccc(S(=O)(=O)/N=C2/C=C(C3C(=O)CC(C)(C)CC3=O)C(=O)c3ccccc32)cc1	LEDGF integ inh 39.7
CC1NC(=O)NC1CCCCCC(=O)NCCc1ccccc1 (stereo unspecified)	LEDGF integ inh 78.2
CN(c1ccc(OCC(=O)Nc2ccccc2C(=O)O)cc1)S(=O)(=O)c1ccc(Cl)cc1	rCAG binder 55.0
COc1cc(C(=O)N2CCCCC2)ccc1OCC(=O)Nc1ccc(F)cc1	none
CC(C)(O)C#Cc1ccc(CN2CCN(Cc3ccccc3)C(CCO)C2)cc1 (stereo unspecified)	none
Cc1[nH]c2ccccc2c1C(c1ccccn1)N1CCCC1 (stereo unspecified)	none
N#Cc1c(C(F)(F)F)cc(-c2ccc(Cl)cc2)[nH]c1=O	rCAG binder 37.5
CSc1nsc(SCC(=O)Nc2c(C)n(C)n(-c3ccccc3)c2=O)n1	PRMT1 inh 21.5
Cc1ccc(NC(=O)CC2S/C(=N/N=C3/NC(=O)CS3)NC2=O)cc1 (stereo unspecified)	none
CCC(=O)NCCn1c(C)cc2ccccc21	none (no result: rCAG binder, PRMT1 inh, mABHD4 FP, LEDGF integ inh)
CC(C)Oc1ccc(S(=O)(=O)N2CCCCC2)cc1NC(=O)C1CCCC1	none
Cc1cccc(OCC(=O)Nc2ccc(C(=O)Nc3ccccc3C(=O)O)cc2)c1C	rCAG binder 41.1
CC(=O)N/C(N)=N/c1nc(=O)c2ccccc2s1	none
CN1OC[C@@H]2CN(S(=O)(=O)c3cccc4ccccc34)[C@H](c3ccc(-c4cccnc4)cc3)C[C@@H]21	none
Cc1cc(NS(=O)(=O)c2ccc(NC(=S)NC(=O)c3ccc(Cl)cc3Cl)cc2)no1	rCAG binder 64.8
N#C/C(=C\c1c(F)cccc1Cl)c1nn(-c2ccccc2)c(-n2cccc2)c1C#N	none
Cc1nnc(Oc2ccc([N+](=O)[O-])cc2)c2ccccc12	none
COc1ccc(N=Nc2cc(-c3ccccc3)ccc2O)cc1	none
